What was measured:
Type in all cases: functional, Homo sapiens
[1] = test system: TK-10; experiment: Tested for cytotoxic activity against renal cancer TK-10 cell line
Summary of the method: (§1)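 Screened in a panel of 60 human cancer cell lines. The read-out was LC50, the concentration needed for 50% cell kill. Values were reported as log LC50 in a mean graph and plotted against the log of the panel mean LC50.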

[2] = test system: KM-20L2; experiment: Tested for cytotoxic activity against colon cancer KM20L2 cell line; summary of the method: as §1
[3] = test system: RXF 393; experiment: Tested for cytotoxic activity against renal cancer RXF-393 cell line; summary of the method: as §1
[4] = test system: NCI-H23; experiment: Tested for cytotoxic activity against non-small cell lung cancer NCI-H23 cell line; summary of the method: as §1
[5] = test system: MOLT-4; experiment: Tested for cytotoxic activity against leukemia MOLT-4 cell line; summary of the method: as §1
[6] = test system: COLO 205; experiment: Tested for cytotoxic activity against colon cancer COLO 205 cell line; summary of the method: as §1
[7] = test system: LOX IMVI; experiment: Tested for cytotoxic activity against melanoma […] cell line; summary of the method: as §1
[8] = test system: SNB-78; experiment: Tested for cytotoxic activity against CNS cancer SNB-78 cell line; summary of the method: as §1
[9] = test system: SK-MEL-5; experiment: Tested for cytotoxic activity against melanoma SK-MEL-5 cell line; summary of the method: as §1
[10] = test system: LXFL 529; experiment: Tested for cytotoxic activity against non-small cell lung cancer LXFL-529L cell line; summary of the method: as §1
[11] = test system: XF498; experiment: Tested for cytotoxic activity against CNS cancer XF498 cell line; summary of the method: as §1
[12] = test system: ACHN; experiment: Tested for cytotoxic activity against renal cancer ACHN cell line; summary of the method: as §1
[13] = test system: M19-MEL; experiment: Tested for cytotoxic activity against melanoma M19-MEL cell line; summary of the method: as §1
[14] = test system: OVCAR-5; experiment: Tested for cytotoxic activity against ovarian cancer OVCAR-5 cell line; summary of the method: as §1
[15] = test system: SNB-75; experiment: Tested for cytotoxic activity against CNS cancer SNB-75 cell line; summary of the method: as §1
[16] = test system: M14; experiment: Tested for cytotoxic activity against melanoma M14 cell line; summary of the method: as §1
[17] = test system: NCI-H322M; experiment: Tested for cytotoxic activity against non-small cell lung cancer NCI-H322M cell line; summary of the method: as §1
[18] = test system: DLD-1; experiment: Tested for cytotoxic activity against colon cancer DLD-1 cell line; summary of the method: as §1
[19] = test system: U-251; experiment: Tested for cytotoxic activity against CNS cancer U251 cell line; summary of the method: as §1
[20] = test system: UACC-62; experiment: Tested for cytotoxic activity against melanoma UACC-62 cell line; summary of the method: as §1
[21] = test system: HOP-62; experiment: Tested for cytotoxic activity against non-small cell lung cancer HOP-62 cell line; summary of the method: as §1
[22] = test system: OVCAR-3; experiment: Tested for cytotoxic activity against ovarian cancer OVCAR -3 cell line; summary of the method: as §1
[23] = test system: NCI-H522; experiment: Tested for cytotoxic activity against non-small cell lung cancer NCI-H522 cell line; summary of the method: as §1
[24] = test system: CCRF-CEM; experiment: Tested for cytotoxic activity against leukemia CCRF-CEM cell line; summary of the method: as §1
[25] = test system: SNB-19; experiment: Tested for cytotoxic activity against CNS cancer SNB-19 cell line; summary of the method: as §1
[26] = test system: DMS-114; experiment: Tested for cytotoxic activity against small cell lung cancer DMS114 cell line; summary of the method: as §1
[27] = test system: UO-31; experiment: Tested for cytotoxic activity against renal cancer UO-31 cell line; summary of the method: as §1
[28] = test system: SW-620; experiment: Tested for cytotoxic activity against colon cancer SW-620 cell line; summary of the method: as §1
[29] = test system: Malme-3M; experiment: Tested for cytotoxic activity against melanoma MALME-3M cell line; summary of the method: as §1
[30] = test system: NCI-H226; experiment: Tested for cytotoxic activity against non-small cell lung cancer NCI-H226 cell line; summary of the method: as §1
[31] = test system: OVCAR-8; experiment: Tested for cytotoxic activity against ovarian cancer OVCAR-8 cell line; summary of the method: as §1
[32] = test system: IGROV-1; experiment: Tested for cytotoxic activity against ovarian cancer IGROVI cell line; summary of the method: as §1
[33] = test system: 786-0; experiment: Tested for cytotoxic activity against renal cancer 786-0 cell line; summary of the method: as §1
[34] = test system: HOP-18; experiment: Tested for cytotoxic activity against non-small cell lung cancer HOP-18 cell line; summary of the method: as §1
[35] = test system: HT-29; experiment: Tested for cytotoxic activity against colon cancer HT-29 cell line; summary of the method: as §1
[36] = test system: SF-539; experiment: Tested for cytotoxic activity against CNS cancer […] cell line; summary of the method: as §1
[37] = test system: UACC-257; experiment: Tested for cytotoxic activity against melanoma UACC-257 cell line; summary of the method: as §1
[38] = test system: KM12; experiment: Tested for cytotoxic activity against colon cancer KM-12 cell line; summary of the method: as §1
[39] = test system: SK-MEL-2; experiment: Tested for cytotoxic activity against melanoma SK-MEL-2 cell line; summary of the method: as §1
[40] = test system: SK-OV-3; experiment: Tested for cytotoxic activity against ovarian cancer SK-OV-3 cell line; summary of the method: as §1
[41] = test system: HOP-92; experiment: Tested for cytotoxic activity against non-small cell lung cancer HOP92 cell line; summary of the method: as §1
[42] = test system: SK-MEL-28; experiment: Tested for cytotoxic activity against melanoma SK-MEL-28; summary of the method: as §1
[43] = test system: A549; experiment: Tested for cytotoxic activity against non-small cell lung cancer A549/ATCC cell line; summary of the method: as §1
[44] = test system: K562; experiment: Tested for cytotoxic activity against leukemia K-562 cell line; summary of the method: as §1
[45] = test system: CAKI-1; experiment: Tested for cytotoxic activity against renal cancer CAKI-1 cell line; summary of the method: as §1
[46] = test system: SF-295; experiment: Tested for cytotoxic activity against CNS cancer SF-295 cell line; summary of the method: as §1
[47] = test system: EKVX; experiment: Tested for cytotoxic activity against non-small cell lung cancer […] cell line; summary of the method: as §1
[48] = test system: SN12C; experiment: Tested for cytotoxic activity against renal cancer SN12C cell line; summary of the method: as §1
[49] = test system: SF-268; experiment: Tested for cytotoxic activity against CNS cancer […] cell line; summary of the method: as §1
[50] = test system: OVCAR-4; experiment: Tested for cytotoxic activity against ovarian cancer OVCAR-4 cell line; summary of the method: as §1

In the case of `CC(=O)OC1CCn2c1nc1c2C(=O)C(C)=C(N2CC2)C1=O` (stereo not given), the LC50 [1] is reported as 6.06, the LC50 [2] is reported as 6.64 and the LC50 [3] is reported as less than 8. It also gave an LC50 [4] of less than 8, an LC50 [5] greater than 4 and an LC50 [6] of 4.82. For the same compound, the LC50 [7] was less than 8, the LC50 [8] was 5.39 and the LC50 [9] was less than 8. It also gave an LC50 [10] of 7.33, an LC50 [11] of 7.09 and an LC50 [12] of 6.53. It also gave an LC50 [13] of 5.12, an LC50 [14] of 6.53 and an LC50 [15] of 7.56. The LC50 [16] was less than 8, the LC50 [17] was 6.63 and the LC50 [18] was 7.66. The LC50 [19] was 6.53, the LC50 [20] was less than 8 and the LC50 [21] was less than 8. The LC50 [22] was 6.34, the LC50 [23] was less than 8 and the LC50 [24] was greater than 4. It also gave an LC50 [25] of 6.54, an LC50 [26] greater than 4 and an LC50 [27] of less than 8. The LC50 [28] was 6.22, the LC50 [29] was 7.26 and the LC50 [30] was 7.09. For the same compound, the LC50 [31] was 7.09, the LC50 [32] was 5.85 and the LC50 [33] was 7.36. The LC50 [34] was 6.64, the LC50 [35] was 6.03 and the LC50 [36] was 7.89. It also gave an LC50 [37] of 6.71, an LC50 [38] of 7.02 and an LC50 [39] of 7.61. It also gave an LC50 [40] of 6.36, an LC50 [41] of 5.14 and an LC50 [42] of 7.59. The LC50 [43] was 5.44, the LC50 [44] was greater than 4 and the LC50 [45] was 5.53. For the same compound, the LC50 [46] was 6.47, the LC50 [47] was 6.55 and the LC50 [48] was 7.12. It also gave an LC50 [49] of 5.67 and an LC50 [50] of 7.19.

— ChEMBL document CHEMBL1127055, “Pyrrolo[1,2-a]benzimidazole-based aziridinyl quinones. A new class of DNA cleaving agent exhibiting G and A base specificity” (1993)
